From ChEMBL document CHEMBL2407056, “3-(Oxazolo[4,5-b]pyridin-2-yl)anilides as a novel class of potent inhibitors for the kinetoplastid Trypanosoma brucei, the causative agent for human African trypanosomiasis” (Eur J Med Chem, 2013)
Values after ≈ are worked out from the molar mass of the structure shown.

Experiments:
[1] = Intrinsic clearance in human liver microsomes at 1 uM after 60 mins by LC-MS analysis; type: ADME, Microsome; conditions: read-out: CLH
Outline: (§1)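 Compound at 1 µM final (1 in 500 dilution of stock) incubated at 37 °C with human liver microsomes in 0.1 M phosphate buffer pH 7.4, 0.4 mg/mL protein. First-order depletion rate from exponential decay fit used to derive in vitro CLint and half-life; predicted hepatic extraction ratio from scaled CLint with liver blood flow 20.7 mL/min/kg.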

[2] = Kinetic solubility of the compound in phosphate buffer at pH 6.5 by nephelometry; type: physicochemical; conditions: read-out: Kinetic_solubility
Outline: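 DMSO stocks spiked into pH 6.5 phosphate buffer or 0.01 M HCl (about pH 2.0), final DMSO 1% (v/v). Solubility range determined by nephelometry.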

[3] = Half life in human liver microsomes at 1 uM by LC-MS analysis; type: ADME, Microsome; outline: as §1
[4] = Partition coefficient, log D of the compound at pH 7.4 by HPLC analysis; type: physicochemical; conditions: octanol/water
Outline: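 Chromatographic gradient HPLC: mobile phase 50 mM ammonium acetate pH 7.4 (or ammonium formate pH 3.0) with an acetonitrile gradient of 0–100% over 10 min; UV detection at 220 and 254 nm.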

[5] = Kinetic solubility of the compound in phosphate buffer at pH 2 by nephelometry; type: physicochemical; conditions: read-out: Kinetic_solubility
[6] = Selectivity index, ratio of IC50 for HEK293 cells to IC50 for Trypanosoma brucei brucei 427 bloodstream form; type: toxicity, cell-based; conditions: human, read-out: Ratio IC50
Outline: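 HEK293 cells (55 µL of 72,727 cells/mL in DMEM + 10% FCS) in 384-well plates, 24 h at 37 °C/5% CO2. Drug diluted 1:21 from DMSO, final 83.34 to 0.0004 µM, 48 h. […] SI relative to T. b. brucei.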

[7] = tested on: Trypanosoma brucei brucei; experiment: Antitrypanosomal activity against Trypanosoma brucei brucei 427 bloodstream form after 48 hrs by Alamar blue assay; type: functional, organism-based; conditions: Trypanosoma brucei, 427, 48 h
Outline: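 Bloodstream parasites in 384-well plates, 24 h preincubation at 37 °C/5% CO2. DMSO dilutions diluted 1:21 in DMEM and added to give final 41.67 to 0.0004 µM; 48 h incubation. 70% Alamar Blue in HMI-9 + 10% FCS added, 2 h at 37 °C then 22 h at room temperature; read at ex 535/em 590 nm.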

Trypanosoma cruzi = experiment: Antitrypanosomal activity against Trypanosoma cruzi Tulahuen C2C4 amastigotes infected in rat L6 cells after 96 hrs by beta-galactosidase reporter gene assay; type: functional, organism-based; conditions: Tulahuen C2C4, L6, 96 h
Outline: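 L-6 cells (2000/well, RPMI 1640 + 10% FBS, 2 mM L-glutamine) infected after 24 h with 5000 LacZ-expressing trypomastigotes. At 48 h the medium was replaced with eleven 3-fold drug dilutions (100 to 0.002 µg/mL). After 96 h, CPRG/Nonidet substrate added, colour read at 540 nm after 2–6 h. IC50 by linear regression from sigmoidal curves; benznidazole control.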

L6 = experiment: Cytotoxicity against rat L6 cells after 70 hrs by Alamar blue assay; type: cell-based; conditions: L6, 70 h
Outline: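 4000 L-6 cells per well in RPMI 1640 with L-glutamine and 10% FBS. Eleven 3-fold dilutions from 100 to 0.002 µg/mL for 70 h; Alamar Blue 2 h, fluorescence at ex 536/em 588 nm. IC50 by linear regression from sigmoidal curves; podophyllotoxin control.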

Leishmania donovani [8] = experiment: Antimicrobial activity against Leishmania donovani amastigote form infected in mouse peritoneal macrophage after 96 hrs by Giemsa staining method; type: functional, organism-based
Outline: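 Mouse peritoneal macrophages (4×10⁴/well, RPMI 1640 + 10% heat-inactivated FBS) infected after 24 h with 1.2×10⁵ axenic amastigotes; free parasites removed at 4 h, drug dilutions added next day. After 96 h, methanol fixation and 10% Giemsa staining; infected and non-infected macrophages counted, % reduction in parasite burden vs controls, IC50 by linear regression; miltefosine control.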

Leishmania donovani [9] = experiment: Antimicrobial activity against Leishmania donovani MHOM/ET/67/L82 amastigote form after 70 hrs by Alamar blue assay; type: functional, organism-based; conditions: MHOM/ET/67/L82, 70 h
Outline: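 Axenic amastigotes grown at 37 °C in SM medium pH 5.4 with 10% heat-inactivated FBS, 5% CO2; 10⁵ parasites per well exposed to eleven 3-fold dilutions (100 to 0.002 µg/mL) for 70 h. Alamar Blue (resazurin) added for 2–4 h, fluorescence read at ex 536/em 588 nm. IC50 by linear regression from sigmoidal curves; miltefosine control.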

Plasmodium falciparum = experiment: Antimicrobial activity against Plasmodium falciparum NF54 infected in human RBC after 48 hrs by [3H]hypoxanthine incorporation assay; type: functional, organism-based
Outline: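 Erythrocytic stage, drug-sensitive strain, in hypoxanthine-free RPMI 1640 with HEPES, NaHCO3, neomycin, Albumax, human A+ red cells at 2.5% haematocrit, 0.3% parasitaemia. Eleven 3-fold dilutions from 100 to 0.002 µg/mL; 37 °C, 4% CO2/3% O2/93% N2. ³H-hypoxanthine added at 48 h, further 24 h, then harvested and scintillation-counted. IC50 by linear regression; chloroquine control.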

[10] = tested on: Trypanosoma brucei rhodesiense; experiment: Antitrypanosomal activity against Trypanosoma brucei rhodesiense STIB 900 bloodstream form after 70 hrs by Alamar blue assay; type: functional, organism-based; conditions: STIB 900, 70 h
Outline: (§2)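 Bloodstream forms (4×10³/well) in MEM with 25 mM HEPES, extra glucose, non-essential amino acids, 0.2 mM 2-mercaptoethanol, 1 mM pyruvate and 15% heat-inactivated horse serum. Eleven 3-fold dilutions from 100 to 0.002 µg/mL, 70 h at 37 °C/5% CO2; Alamar Blue 2 h, fluorescence at ex 536/em 588 nm; IC50 by linear regression; melarsoprol control. SI relative to L6 cells.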

[11] = Selectivity index, ratio of IC50 for rat L6 cells to IC50 for Trypanosoma cruzi Tulahuen C2C4 amastigote stage; type: toxicity, cell-based; conditions: read-out: Ratio IC50
[12] = Selectivity index, ratio of IC50 for rat L6 cells to IC50 for Trypanosoma brucei rhodesiense STIB 900 bloodstream form; type: toxicity, cell-based; conditions: read-out: Ratio IC50; outline: as §2

Structure (SMILES) | microsomal CLint at 1 µM [1] | solubility kinetic [2] | half-life at 1 µM [3] | logD [4] | solubility kinetic [5] | IC50 [7] | selectivity ratio [6] | other results
O=C(Cn1ccnc1[N+](=O)[O-])NCc1ccccc1 [BENZNIDAZOLE] |  |  |  |  |  |  |  | EC50 (Trypanosoma cruzi): 1460 nM
O=C(Nc1ccc(F)c(-c2nc3ncccc3o2)c1)c1cscn1 | 48 µL/min/mg | 3.1 µg/mL (≈ 9.11 µM) | 36 min | 2.3 | 3.1 µg/mL (≈ 9.11 µM) | 760 nM | 110 | 
COc1cc([C@@H]2c3cc4c(cc3[C@H](O)[C@H]3COC(=O)[C@H]23)OCO4)cc(OC)c1OC [PODOFILOX] |  |  |  |  |  |  |  | EC50 (L6): 17 nM
CCCCCCCCCCCCCCCCOP(=O)([O-])OCC[N+](C)(C)C [MILTEFOSINE] |  |  |  |  |  |  |  | EC50 (Leishmania donovani [8]): 1670 nM; EC50 (Leishmania donovani [9]): 490 nM
CCN(CC)CCCC(C)Nc1ccnc2cc(Cl)ccc12 (stereo not drawn) [CHLOROQUINE] |  |  |  |  |  |  |  | EC50 (Plasmodium falciparum): 6 nM
O=C(Nc1ccc(F)c(-c2nc3ncccc3o2)c1)c1cnco1 | 14 µL/min/mg | 6.3 µg/mL (≈ 19.4 µM) | 124 min | 1.7 | 6.3 µg/mL (≈ 19.4 µM) | 2000 nM | 43 | 
O=C(Nc1ccc(F)c(-c2nc3ncccc3o2)c1)c1ccoc1 | 154 µL/min/mg | 6.3 µg/mL (≈ 19.5 µM) | 11 min | 2.4 | 12.5 µg/mL (≈ 38.7 µM) | 120 nM | 680 | 
O=C(Nc1ccc(Cl)c(-c2nc3ncccc3o2)c1)c1ccccc1 |  |  |  |  |  | 1500 nM | 54 | IC50 (L6): 51000 nM; IC50 (Leishmania donovani [8]): 37000 nM; IC50 (Leishmania donovani [9]): 6100 nM; IC50 (Plasmodium falciparum): 6900 nM; IC50 (Trypanosoma cruzi): 2900 nM; IC50 [10]: 4200 nM

More lines, main results first:

microsomal CLint at 1 µM [1] | solubility kinetic [2] | half-life at 1 µM [3] | logD [4] | solubility kinetic [5] | IC50 [7] | Structure (SMILES) | selectivity ratio [6] | other results
228 µL/min/mg | < 1.6 µg/mL | 8 min | 3.3 | 1.6 µg/mL (≈ 4.8 µM) | 570 nM | Cc1ccc(NC(=O)c2occc2C)cc1-c1nc2ncccc2o1 | 145 | 
 |  |  |  |  | 1800 nM | O=C(Nc1ccc(Cl)c(-c2nc3ncccc3o2)c1)c1cscn1 | 39 | IC50 (L6): 235000 nM; IC50 (Leishmania donovani [8]): > 84000 nM; IC50 (Leishmania donovani [9]): 4800 nM; IC50 (Plasmodium falciparum): 7700 nM; IC50 (Trypanosoma cruzi): 2300 nM; IC50 [10]: 1100 nM
258 µL/min/mg | 1.6 µg/mL (≈ 4.71 µM) | 7 min | 2.7 | 1.6 µg/mL (≈ 4.71 µM) | 220 nM | O=C(Nc1ccc(Cl)c(-c2nc3ncccc3o2)c1)c1ccco1 | > 345 | IC50 (L6): 23000 nM; IC50 (Leishmania donovani [9]): 1800 nM; IC50 (Plasmodium falciparum): 7800 nM; selectivity ratio [11]: 99; selectivity ratio [12]: 39; IC50 (Trypanosoma cruzi): 230 nM; IC50 [10]: 590 nM
202 µL/min/mg | 1.6 µg/mL (≈ 4.74 µM) | 9 min | 2.9 | 1.6 µg/mL (≈ 4.74 µM) | 100 nM | Cc1ccoc1C(=O)Nc1ccc(F)c(-c2nc3ncccc3o2)c1 | 840 | 
 |  |  |  |  | 300 nM | O=C(Nc1ccc(Cl)c(-c2nc3ncccc3o2)c1)c1ccoc1 | 160 | IC50 (L6): 65000 nM; IC50 (Leishmania donovani [8]): 12000 nM; IC50 (Leishmania donovani [9]): 340 nM; IC50 (Plasmodium falciparum): 4900 nM; selectivity ratio [12]: > 700; IC50 (Trypanosoma cruzi): 260 nM; IC50 [10]: 91 nM
181 µL/min/mg | 3.1 µg/mL (≈ 9.71 µM) | 10 min | 2.9 | 6.3 µg/mL (≈ 19.7 µM) | 170 nM | Cc1ccoc1C(=O)Nc1cccc(-c2nc3ncccc3o2)c1 | 115 | 
176 µL/min/mg | 6.3 µg/mL (≈ 19.7 µM) | 10 min | 2.7 | 12.5 µg/mL (≈ 39.1 µM) | 310 nM | Cc1ccc(NC(=O)c2ccoc2)cc1-c1nc2ncccc2o1 | 103 | 
